Data on 16 compounds can be found in ChEMBL document CHEMBL3875199, “Photodynamic effect of meso-(aryl)porphyrins and meso-(1-methyl-4-pyridinium)porphyrins on HaCaT keratinocytes” (Bioorg Med Chem Lett, 2017).

For orientation: IC50 means the concentration that inhibits the measured activity by half.

Data set [1] can be described thus: Induction of singlet oxygen production assessed as amount of DPiBF remaining after irradiation with light at 9 mW/cm'2 for 30 mins by DPiBF photooxidation based spectrophotometric analysis (reference value: 80%). In kind it is physicochemical. The settings on record: 0.5 h. An outline of the steps: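 Singlet oxygen measured by DPiBF photooxidation in DMF. Light at 9 mW/cm² for 30 min. DPiBF absorbance at 415 nm reported as percent of the starting value.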

A short description of data set [2]: Phototoxicity against human HaCaT cells assessed as cell viability at 1 uM after irradiation with light at 180 J/cm'2 for 30 mins by MTT assay. The settings on record: light or radiation study, 0.5 h, read-out: Activity. It counts as functional. An outline of the steps:
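HaCaT screen at 1 µM porphyrin. Light 100 mW/cm² for 30 min (fluence 180 J/cm²). Viability by MTT, given as percent.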
(Tetrazolium assays rely on reduction of a dye to a coloured formazan, in cell work by metabolically active cells.)

Data set [3] can be described thus: Dark toxicity against human HaCaT cells assessed as reduction in cell viability at >0.1 uM after 24 hrs by MTT assay. In kind it is cell-based. Put shortly: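 HaCaT keratinocytes held with porphyrin in the dark for 24 h, no light exposure, over 0.01–1 µM (untreated control as 0). Viability read by MTT.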
The nature of data set [4]: Phototoxicity against human HaCaT cells assessed as reduction in cell viability after irradiation with white light at 120 J/cm'2 for 20 mins by MTT assay. Conditions: light or radiation study. In kind it is functional, cell-based. Put shortly: (§1)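 HaCaT PDT at 0.01, 0.03, 0.1, 0.3 and 1 µM porphyrin (untreated control as 0). Light 100 mW/cm² for 20 min (fluence 120 J/cm²). Viability by MTT. IC50 estimated from the roughly linear concentration–viability relationship.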

Data set [5] can be described thus: Photostability of compound in aqueous media assessed as amount of soret band remaining after irradiation with white light at 100 mW/cm'2 for 30 mins by UV-spectrophotometric analysis. It counts as physicochemical. The settings on record: read-out: Stability. Put shortly:
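Porphyrin in aqueous medium under white light, 100 mW/cm², sampled at intervals up to 30 min. Soret band absorbance tracked and given as percent remaining of the original.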

Data set [6] in a line: Phototoxicity against human HaCaT cells assessed as cell viability at 0.01 uM after irradiation with white light at 120 J/cm'2 for 20 mins by MTT assay. It counts as functional. The settings on record: light or radiation study, read-out: Activity. Put shortly:
as §1

For the compound `C[n+]1ccc(-c2c3nc(c(-c4ccccc4)c4ccc([nH]4)c(-c4ccccc4)c4nc(c(-c5cc[n+](C)cc5)c5ccc2[nH]5)C=C4)C=C3)cc1.[I-].[I-]`, the figures for the Activity in data set [1] and in data set [3] were 20% and “Toxic”, respectively. The viability at 1 µM in data set [2] was 23.2%. Moreover, in data set [4], the IC50 is 0.0523 µM. The remaining at 0.5 h in data set [5] is 92%. Besides, in data set [6], the viability at 0.01 µM is 69%.

In the case of `Nc1ccc(-c2c3nc(c(-c4ccccc4)c4ccc([nH]4)c(-c4ccccc4)c4nc(c(-c5ccccc5)c5ccc2[nH]5)C=C4)C=C3)cc1`, the Activity in data set [1] came to 59%. Further, in data set [2], the viability at 1 µM was determined as 100%. In addition, the remaining at 0.5 h in data set [5] was 96%.

Consider `C[n+]1ccc(Sc2c(F)c(F)c(-c3c4nc(c(-c5c(F)c(F)c(Sc6cc[n+](C)cc6)c(F)c5F)c5ccc([nH]5)c(-c5c(F)c(F)c(Sc6cc[n+](C)cc6)c(F)c5F)c5nc(c(-c6c(F)c(F)c(Sc7cc[n+](C)cc7)c(F)c6F)c6ccc3[nH]6)C=C5)C=C4)c(F)c2F)cc1.[I-].[I-].[I-].[I-]`, for which the Activity in data set [1] is recorded as 25%. Also, in data set [2], the viability at 1 µM is 20.3%. In data set [4], the IC50 amounted to 0.24 µM. Further, the remaining at 0.5 h in data set [5] stood at 89%.

Turning to `Clc1ccc(-c2c3nc(c(-c4ccc(Cl)cc4)c4ccc([nH]4)c(-c4ccc(Cl)cc4)c4nc(c(-c5ccc(Cl)cc5)c5ccc2[nH]5)C=C4)C=C3)cc1`, in data set [2], the viability at 1 µM was found to be 100%.

In the case of `C1=Cc2nc1c(-c1ccccc1)c1ccc([nH]1)c(-c1ccccc1)c1nc(c(-c3ccccc3)c3ccc([nH]3)c2-c2ccccc2)C=C1`, the viability at 1 µM in data set [2] amounted to 100%.

As to `C[n+]1ccc(-c2c3nc(c(-c4ccccc4)c4ccc([nH]4)c(-c4ccccc4)c4nc(c(-c5ccccc5)c5ccc2[nH]5)C=C4)C=C3)cc1.[I-]`, the Activity in data set [1] is 13%. Besides, the viability at 1 µM in data set [2] was found to be 29.4%. In addition, the IC50 in data set [4] was determined as 0.602 µM.

On to `C1=Cc2nc1c(-c1ccc3ccccc3c1)c1ccc([nH]1)c(-c1ccc3ccccc3c1)c1nc(c(-c3ccc4ccccc4c3)c3ccc([nH]3)c2-c2ccc3ccccc3c2)C=C1`, for which the Activity in data set [1] is reported as 25%. Further, the viability at 1 µM in data set [2] amounted to 100%.

For `CC(=O)Oc1ccc(-c2c3nc(c(-c4ccc(OC(C)=O)cc4)c4ccc([nH]4)c(-c4ccc(OC(C)=O)cc4)c4nc(c(-c5ccc(OC(C)=O)cc5)c5ccc2[nH]5)C=C4)C=C3)cc1`, the Activity in data set [1] was 29%. For the same compound, the viability at 1 µM in data set [2] came out at 100%. Moreover, the remaining at 0.5 h in data set [5] worked out at 83%.

Regarding `O=[N+]([O-])c1ccc(-c2c3nc(c(-c4ccccc4)c4ccc([nH]4)c(-c4ccc([N+](=O)[O-])cc4)c4nc(c(-c5ccccc5)c5ccc2[nH]5)C=C4)C=C3)cc1`, the Activity in data set [1] stood at 28%. Besides, the viability at 1 µM in data set [2] was determined as 95.2%. For the same compound, the remaining at 0.5 h in data set [5] is 97%.

Regarding `O=S(=O)([O-])c1ccc(-c2c3nc(c(-c4ccc(S(=O)(=O)[O-])cc4)c4ccc([nH]4)c(-c4ccc(S(=O)(=O)[O-])cc4)c4nc(c(-c5ccc(S(=O)(=O)[O-])cc5)c5ccc2[nH]5)C=C4)C=C3)cc1.[Na+].[Na+].[Na+].[Na+]`, the Activity in data set [1] is given as 24%. Also, in data set [2], the viability at 1 µM worked out at 76.1%. For the same compound, the remaining at 0.5 h in data set [5] was 91%.

On to `C[n+]1ccc(-c2c3nc(c(-c4cc[n+](C)cc4)c4ccc([nH]4)c(-c4cc[n+](C)cc4)c4nc(c(-c5ccccc5)c5ccc2[nH]5)C=C4)C=C3)cc1.[I-].[I-].[I-]`, for which, in data set [1], the Activity is recorded as 12%. The viability at 1 µM in data set [2] was 23.9%. For the same compound, the IC50 in data set [4] is 0.067 µM. For the same compound, the remaining at 0.5 h in data set [5] turned out to be 97%.

In the case of `Cc1ccc(-c2c3nc(c(-c4ccc(C)cc4)c4ccc([nH]4)c(-c4ccc(C)cc4)c4nc(c(-c5ccc(C)cc5)c5ccc2[nH]5)C=C4)C=C3)cc1`, the viability at 1 µM in data set [2] amounted to 100%.

For the compound `C[n+]1ccc(-c2c3nc(c(-c4cc[n+](C)cc4)c4ccc([nH]4)c(-c4cc[n+](C)cc4)c4nc(c(-c5cc[n+](C)cc5)c5ccc2[nH]5)C=C4)C=C3)cc1.[I-].[I-].[I-].[I-]`, the Activity in data set [1] is listed as 22%. Further, the viability at 1 µM in data set [2] turned out to be 26.6%. Further, the IC50 in data set [4] was 0.059 µM. In addition, the remaining at 0.5 h in data set [5] turned out to be 98%.

Consider `C[n+]1ccc(-c2c3nc(c(-c4ccccc4)c4nc(c(-c5cc[n+](C)cc5)c5ccc([nH]5)c(-c5ccccc5)c5ccc2[nH]5)C=C4)C=C3)cc1.[I-].[I-]`, for which the Activity in data set [1] was 18%. The viability at 1 µM in data set [2] worked out at 19.5%. The IC50 in data set [4] amounted to 0.136 µM. Also, the remaining at 0.5 h in data set [5] is 91%.

In the case of `O=[N+]([O-])c1ccc(-c2c3nc(c(-c4ccccc4)c4ccc([nH]4)c(-c4ccccc4)c4nc(c(-c5ccccc5)c5ccc2[nH]5)C=C4)C=C3)cc1`, in data set [1], the Activity was determined as 33%. In data set [2], the viability at 1 µM amounted to 92.8%. Further, the remaining at 0.5 h in data set [5] stood at 96%.

With `COc1ccc(-c2c3nc(c(-c4ccc(OC)cc4)c4ccc([nH]4)c(-c4ccc(OC)cc4)c4nc(c(-c5ccc(OC)cc5)c5ccc2[nH]5)C=C4)C=C3)cc1`, the Activity in data set [1] amounted to 28%. Moreover, in data set [2], the viability at 1 µM was 100%. In addition, the remaining at 0.5 h in data set [5] amounted to 97%.
